Test results taken from publication PMC9365243 (Chemical Science, 2022).

Tested on: human monocyte-derived macrophages
Assay: Fluorophore uptake, fluorescence microscopy of macrophages
Assay type: cell-based
Details: 30 μM, 3 h, 37 °C, fluorescence microscopy (λex 492 nm, λem 518 nm)
How it was run: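 Human monocyte-derived macrophages were incubated for 3 h with 30 μM free fluorophore or fluorophore-labelled oligopeptide, with DMSO alone as negative control. Cells were then imaged by fluorescence microscopy in the green channel (λex = 492 nm, λem = 518 nm) and in light field to find where the fluorophore sat.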

## O=C(O)c1ccc2c(c1)C(=O)OC21c2ccc(O)cc2Oc2cc(O)ccc21 [5-FAM, 5-carboxy-fluorescein]
  uptake into cells (fluorophore localization): not able to penetrate the cell membrane
